# Measurements gathered from unrelated publications.
# Each line is one published result; the experiments were not run side by side.
# Target: Protein-tyrosine kinase 2-beta (PTK2B, Homo sapiens, UniProt Q14289)
Compound,effect on,method,concentration,remaining binding
CS(=O)(=O)c1cc(C2(NC(=O)c3cncc4c3cnn4-c3ccc(F)cc3)CC2)ccn1,cell-free assay,competition with immobilised ligand,1 µM,100%
CN(CCCC(F)(F)F)c1nccc(-c2cnn3ncccc23)n1,binding,,1 µM,100%
O=C(NCCCN1CCOCC1)c1ccc(Nc2nccc(-c3cc4ccccc4s3)n2)cc1,binding,competition with immobilised ligand,1 µM,64%
C[C@@H](c1ccc(-n2cnc3c(N)ncnc32)cc1)N1CCc2nn(C)c(Cc3ccccc3)c2C1=O,binding,competition with immobilised ligand,0.1 µM,95%
O=C(c1ccc(Nc2nccc(-c3cc4ccccc4s3)n2)cc1)N1CCC(N2CCCC2)CC1,binding,competition with immobilised ligand,1 µM,81%
CO[C@H]1CC[C@H](CNc2ccc(S(=O)(=O)NC(=O)c3ccc(N4CCN(CC5=C(c6ccc(Cl)cc6)CC(C)(C)CC5)CC4)cc3Oc3cnc4[nH]ccc4c3)cc2[N+](=O)[O-])CC1,cell-free assay,competition with immobilised ligand,1 µM,87%
CNC(=O)[C@@H]1CC[C@@H](n2c(-c3ccc4cnccc4c3)nc3ccc(C(=O)NCc4cccc(C(N)=O)c4)cc32)C1,binding,competition with immobilised ligand,1 µM,99%
O=C(Nc1c[nH]nc1C(=O)NC1CCNCC1)c1cc(F)cc(F)c1,binding,competition with immobilised ligand,1 µM,91%
CN(C)C(=O)Cn1cc(-c2nc([C@@](C)(c3ccc(-c4cnc(N)nc4)cc3)C3CC3)no2)cn1,cell-free assay,competition with immobilised ligand,1 µM,87%
N[C@H]1CCN(c2nccc(-c3cnn4ncccc34)n2)C1,binding,,1 µM,100%
COc1cnc(Nc2cccc(S(N)(=O)=O)c2)nc1N1CCN(c2ccccc2)CC1,binding,competition with immobilised ligand,1 µM,89%
COc1ncc2cc3ccccc3nc2c1C#N,cell-free assay,competition with immobilised ligand,5 µM,100%
CN(C)c1ncc(F)c(-c2cnn3ncccc23)n1,binding,,1 µM,100%
O=C(NC[C@@H]1[C@H]2CN(C(=O)OCc3cc(C(F)(F)F)cc(C(F)(F)F)c3)C[C@@H]12)c1ccc2[nH]nnc2c1,cell-free assay,competition with immobilised ligand,1 µM,85%
Cc1cnc(Nc2ccc(C(=O)N3CCC(N4CCCC4)CC3)cc2)nc1-c1cc2ccccc2s1,binding,competition with immobilised ligand,1 µM,28%
COc1ccnn2ncc(-c3ccnc(N(C)C)n3)c12,binding,,1 µM,100%
C[C@H](c1cccc(C#N)c1)n1cc(Cl)cc(C(N)=O)c1=N,cell-free assay,competition with immobilised ligand,1 µM,100%
Cc1cnn2ncc(-c3ccnc(N(C)C)n3)c2c1,binding,,1 µM,100%
CC(=O)c1c(NS(C)(=O)=O)c2cc(-c3ccc(Cl)cc3)c(-c3ccc(Cl)cc3Cl)nc2n(C)c1=O,cell-free assay,competition with immobilised ligand,1 µM,100%
c1cnn2ncc(-c3ccnc(N4CCC45COC5)n3)c2c1,binding,,1 µM,80%
C=CC(=O)N1CCC(C(=O)NCC(=O)N2CCN(c3nc(-c4cnc(N)nc4C(F)F)nc(N4CCOCC4)n3)CC2)CC1,binding,competition with immobilised ligand,1 µM,100%
